Here are results for 7 compounds from ChEMBL document CHEMBL4052675, “Synthesis, biological evaluation and molecular modeling of imidazo[1,2-a]pyridine derivatives as potent antitubulin agents” (Bioorg Med Chem, 2017).

Active and inactive are the calls of the source. The calls are words filed in the database; no cut-off is given here.

For experiment [1], the species on record is Homo sapiens. Put plainly: Inhibition of tubulin polymerization in human HT-29 cells assessed as abnormal microtubule network formation at 88 nM after 24 hrs by DAPI staining based immunofluorescence microscopic analysis. The experiment is classed as cell-based. The method in brief: (§1)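 HT-29 seeded at 1×10^4 per well, grown 24 h, then treated 24 h; controls received medium. Fixed in 4% formaldehyde/PBS (30 min, −20 °C), permeabilized with 0.2% Triton X-100, and blocked with 5% BSA. Stained with anti-α-tubulin (1:100, overnight, 4 °C), then FITC anti-mouse secondary (1:100, 2 h, 37 °C). DAPI counterstain; imaged by fluorescence microscopy.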

In experiment [2] the test system is A549. Put plainly: Cytotoxicity against human A549 cells after 72 hrs by MTT assay. The experiment is classed as functional, cell-based. Particulars: A549, 72 h. The method in brief: (§2)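 Cells grown in MEM with 10% FBS; about 4×10^3 cells per well, preincubated 24 h at 37 °C in 5% CO₂, then exposed to compounds for 72 h. MTT at a […] added for 4 h at 37 °C. Formazan dissolved in DMSO; absorbance read at 492 nm against 630 nm reference. Three runs per line; IC50 reported as mean ± SD.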

Experiment [3] concerns SMMC-7721. Kind of experiment: Cytotoxicity against human SMMC7721 cells after 72 hrs by MTT assay. The experiment is classed as functional, cell-based. As to conditions: SMMC-7721, 72 h. The method in brief: as §2
The species named for experiment [4] is Homo sapiens. Kind of experiment: Inhibition of tubulin polymerization in human HT-29 cells assessed as microtubule disruption by measuring scattered short microtubule fragment in cytoplasm at 88 nM after 24 hrs by DAPI staining based immunofluorescence microscopic analysis. The experiment is classed as cell-based. The method in brief: as §1
For experiment [5], the system named is NCI-H460. Kind of experiment: Cytotoxicity against human NCI-H460 cells after 72 hrs by MTT assay. Format: functional, cell-based. As to conditions: NCI-H460, 72 h. The method in brief:
as §2
For orientation: Tetrazolium dyes change colour on reduction, which living cells bring about.

Experiment [6] concerns HT-29. Put plainly: Potency index, ratio of crolibulin IC50 to test compound IC50 for human HT-29 cells. Format: functional.
The test system of experiment [7] is MKN-45. Kind of experiment: Cytotoxicity against human MKN45 cells after 72 hrs by MTT assay. The experiment is classed as functional, cell-based. As to conditions: MKN-45, 72 h. The method in brief:
as §2

Experiment [8] deals with HT-29. Put plainly: Cytotoxicity against human HT-29 cells after 72 hrs by MTT assay. The experiment is classed as functional, cell-based. As to conditions: HT-29, 72 h. The method in brief: as §2
The species named for experiment [9] is Homo sapiens. Put plainly: Inhibition of colchicine binding to tubulin (unknown origin) pretreated for 1 hr followed by colchicine addition by spectrofluorometric method. The method in brief: (§3)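 Tubulin preincubated 1 h at 37 °C with test agent (0, 1.6, 5, 15 μM), then colchicine added to a final 5 μM. Fluorescence read at excitation 365 nm and emission 435 nm, with buffer blank subtracted. Value is F/F0 × 100%, where F0 is fluorescence of the colchicine–tubulin complex without competitor.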

Experiment [10] deals with HT-29. Kind of experiment: Potency index, ratio of CA-4 IC50 to test compound IC50 for human HT-29 cells. The experiment is classed as functional.
The species entered for experiment [11] is Homo sapiens. Put plainly: Inhibition of colchicine binding to tubulin (unknown origin) up to 15 uM pretreated for 1 hr followed by colchicine addition by spectrofluorometric method. The method in brief: as §3
The species entered for experiment [12] is Homo sapiens. Put plainly: Inhibition of tubulin polymerization in human HT-29 cells assessed as microtubule disruption by measuring scattered short microtubule fragment in cytoplasm at 20 nM after 24 hrs by DAPI staining based immunofluorescence microscopic analysis. Format: cell-based. The method in brief:
as §1

Experiment [13] is filed under the species Homo sapiens. Put plainly: Inhibition of tubulin polymerization in human HT-29 cells assessed as abnormal microtubule network formation at 20 nM after 24 hrs by DAPI staining based immunofluorescence microscopic analysis. Format: cell-based. The method in brief: as §1

As for `N#Cc1c(-c2ccc(F)cc2F)cc(-c2c[nH]c3ccccc23)n2cc(CNC3CCCCC3)nc12`, the inhibition entry in experiment [1] and in experiment [4] was “Active” in each case. Further, the IC50 was found to be 540 nM in experiment [2]; 5600 nM in experiment [3]; 40 nM in experiment [5]; 2400 nM in experiment [7]; 10 nM in experiment [8]. In addition, the “Ratio IC50” value in experiment [6] is reported as 52; in experiment [10], 5. For the same compound, in [9], the inhibition result was “Dose-dependent effect”.

As to `CC(=O)O[C@H]1C(=O)[C@@]2(C)[C@H]([C@H](OC(=O)c3ccccc3)[C@]3(O)C[C@H](OC(=O)[C@H](O)[C@@H](NC(=O)c4ccccc4)c4ccccc4)C(C)=C1C3(C)C)[C@]1(OC(C)=O)CO[C@@H]1C[C@@H]2O`, in experiment [11], the inhibition entry was “inactive”.

For the compound `COc1ccc(-c2cc(-c3ccc(F)cc3F)n3c(CN(C)C)cnc3c2C#N)c(OC)c1OC`, the IC50 came to 1980 nM in experiment [2]; 6480 nM in experiment [3]; 200 nM in [5]; 9080 nM in [7]; 230 nM in experiment [8].

With `COc1ccc(-c2cc(-c3ccc(F)cc3)n3c(CN(C)C)cnc3c2C#N)c(OC)c1OC`, the IC50 came to 670 nM in experiment [2]; 3020 nM in experiment [3]; 9330 nM in experiment [5]; 6990 nM in [7]; 800 nM in experiment [8].

Regarding `CN1CCN(Cc2cn3c(-c4c[nH]c5ccccc45)cc(-c4ccc(F)cc4Cl)c(C#N)c3n2)CC1`, the IC50 in [2] came out at 1550 nM; in experiment [3] it was 7120 nM; in [5], 220 nM; in experiment [7] it was 3620 nM; in experiment [8], 140 nM.

Take `COc1ccc(/C=C\c2cc(OC)c(OC)c(OC)c2)cc1O` [COMBRETASTATIN A4]: the IC50 in experiment [2] turned out to be 430 nM; in experiment [3], 1920 nM; in [5], 80 nM; in experiment [7], 110 nM; in experiment [8] it was 50 nM. Also, the inhibition result in [11], in [12] and in experiment [13] was “Active” throughout.

In the case of `CCN(CC)Cc1cnc2c(C#N)c(-c3ccc(OC)c(OC)c3OC)cc(-c3ccc(F)cc3F)n12`, the half-inhibitory concentration (IC50) in experiment [2] amounted to 1040 nM; in experiment [3], 1310 nM; in experiment [5] it was 60 nM; in experiment [7] it was 6790 nM; in experiment [8] it was 210 nM.

Broadly, the IC50 is the concentration that inhibits the measured activity by half.
